Key:
[1] = molecular target: Cytochrome P450 2C9 (Homo sapiens, UniProt P11712); test: Inhibition of CYP2C9 in pooled human liver microsomes using diclofenac as substrate in presence of NADPH incubated for 10 mins by LC-MS/MS analysis
[2] = Toxicity in dog assessed as induction of abnormal changes in respiratory system up to 400 mg/kg, po; format: organism-based, Canis lupus familiaris; conditions: in vivo
Method in brief: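 Dogs fitted with telemetry were given oral doses of up to 400 mg/kg. Cardiovascular and respiratory systems were monitored for abnormal changes.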

[3] = Inhibition of PDE3 (unknown origin); set-up: species or system Homo sapiens
[4] = Tmax in mouse at 5 mg/kg, po; format: ADME, organism-based; conditions: in vivo
Method in brief: (§1)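 Single-dose PK study. The iv dose was given in 10% hydroxypropyl-β-cyclodextrin and the oral dose in 0.5% methylcellulose/1% Tween80. Mouse and rat received 1 mg/kg iv and 5 mg/kg po. Dog received 0.5 mg/kg iv and 4 mg/kg po. CL, Vss, t1/2, AUC, Cmax, tmax and F were derived.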

[5] = Cmax in mouse at 5 mg/kg, po; format: ADME, organism-based; set-up: route oral, dose 5 mg/kg; conditions: in vivo
[6] = molecular target: Cytochrome P450 3A4 (Homo sapiens, UniProt P08684); test: Inhibition of CYP3A4 in pooled human liver microsomes using midazolam as substrate in presence of NADPH incubated for 10 mins by LC-MS/MS analysis
[7] = test system: Mus musculus; test: Toxicity in mouse assessed as induction of abnormal changes in central nervous system up to 1000 mg/kg, po; conditions: in vivo
[8] = test system: Mus musculus; test: Improvement in lipid profile in C57BL/6-Lep^ob (ob/ob) mouse assessed as total cholesterol level at 20 mg/kg, po dosed once daily for 25 days (reference value: 286.6 +/- 6.3 mg/dl); format: functional; conditions: time 25 day
[9] = Oral bioavailability in mouse at 5 mg/kg; format: ADME, organism-based; conditions: in vivo; method in brief: as §1
[10] = Oral bioavailability in rat at 5 mg/kg; format: ADME, organism-based; conditions: in vivo; method in brief: as §1
[11] = Clearance in mouse at 1 mg/kg, iv; format: ADME, organism-based; conditions: in vivo
[12] = Protein binding in human plasma; format: ADME, cell-free; conditions: read-out: PPB
[13] = Volume of distribution at steady state in dog at 0.5 mg/kg, iv; format: ADME, organism-based, Canis lupus familiaris; conditions: in vivo, read-out: Vdss; method in brief: as §1
[14] = molecular target: Cytochrome P450 2C19 (Homo sapiens, UniProt P33261); test: Inhibition of CYP2C19 in pooled human liver microsomes using mephenytoin as substrate in presence of NADPH incubated for 10 mins by LC-MS/MS analysis
[15] = Volume of distribution at steady state in mouse at 1 mg/kg, iv; format: ADME, organism-based; conditions: in vivo, read-out: Vdss; method in brief: as §1
[16] = Clearance in dog at 0.5 mg/kg, iv; format: ADME, organism-based, Canis lupus familiaris; conditions: in vivo
[17] = molecular target: T1, UDP-glucuronosyltransferase 1A1 (Homo sapiens, UniProt P22309); test: Inhibition of UGT1A1 (unknown origin); format: ADME
T1 sequence (P22309 whole entry): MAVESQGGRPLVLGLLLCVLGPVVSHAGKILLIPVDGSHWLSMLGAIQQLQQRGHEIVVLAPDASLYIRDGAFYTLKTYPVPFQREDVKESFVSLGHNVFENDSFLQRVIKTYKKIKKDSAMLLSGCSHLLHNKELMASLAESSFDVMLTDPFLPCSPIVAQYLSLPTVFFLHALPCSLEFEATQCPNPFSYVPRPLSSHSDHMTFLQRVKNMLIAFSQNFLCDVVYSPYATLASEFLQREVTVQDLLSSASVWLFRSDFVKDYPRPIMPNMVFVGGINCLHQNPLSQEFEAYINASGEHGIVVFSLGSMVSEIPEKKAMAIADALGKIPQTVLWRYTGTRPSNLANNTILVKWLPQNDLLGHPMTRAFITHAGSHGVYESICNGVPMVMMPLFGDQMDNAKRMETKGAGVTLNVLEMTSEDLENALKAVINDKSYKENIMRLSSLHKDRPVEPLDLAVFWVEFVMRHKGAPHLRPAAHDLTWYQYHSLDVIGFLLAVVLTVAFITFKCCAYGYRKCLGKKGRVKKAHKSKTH

[18] = molecular target: T2, Glucocorticoid receptor (Homo sapiens, UniProt P04150); test: Agonist activity at glucocorticoid receptor (unknown origin)
T2 sequence (P04150 whole entry): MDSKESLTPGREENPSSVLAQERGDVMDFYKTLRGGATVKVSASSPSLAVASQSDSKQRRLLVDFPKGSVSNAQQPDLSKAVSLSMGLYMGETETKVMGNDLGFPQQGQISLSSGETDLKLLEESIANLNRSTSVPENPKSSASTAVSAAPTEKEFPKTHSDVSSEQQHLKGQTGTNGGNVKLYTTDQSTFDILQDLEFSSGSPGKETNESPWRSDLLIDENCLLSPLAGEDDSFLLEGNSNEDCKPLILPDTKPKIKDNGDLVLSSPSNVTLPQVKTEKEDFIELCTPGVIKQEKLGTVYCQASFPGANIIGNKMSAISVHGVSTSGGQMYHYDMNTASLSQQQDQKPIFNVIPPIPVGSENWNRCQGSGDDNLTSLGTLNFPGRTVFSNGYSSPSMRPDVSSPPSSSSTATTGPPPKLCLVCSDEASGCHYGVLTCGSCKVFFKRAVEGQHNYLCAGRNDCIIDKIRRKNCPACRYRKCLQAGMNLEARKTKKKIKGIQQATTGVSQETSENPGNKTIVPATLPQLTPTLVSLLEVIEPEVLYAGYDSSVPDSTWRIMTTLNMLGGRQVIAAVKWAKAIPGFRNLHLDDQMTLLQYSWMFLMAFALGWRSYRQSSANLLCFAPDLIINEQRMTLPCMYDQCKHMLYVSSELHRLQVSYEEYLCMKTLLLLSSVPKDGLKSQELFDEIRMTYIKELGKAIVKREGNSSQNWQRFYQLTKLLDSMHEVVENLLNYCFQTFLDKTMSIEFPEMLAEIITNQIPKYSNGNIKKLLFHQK

[19] = Reduction in HbA1c level in C57BL/6-Lep^ob (ob/ob) mouse at 20 mg/kg, po dosed once daily for 25 days and co-treated with 300 mg/kg. po QD for 25 days metformin relative to control; set-up: scale not given: the % may be the effect or the level left; conditions: time 25 day
[20] = Metabolic stability in mouse liver microsomes assessed as compound remaining after 30 mins; format: ADME, Microsome; conditions: read-out: Stabilty
[21] = test system: Mus musculus; test: Improvement in lipid profile in C57BL/6-Lep^ob (ob/ob) mouse assessed as triglyceride level at 20 mg/kg, po dosed once daily for 25 days (reference value: 90.9 +/- 5.5 mg/dl); format: functional; conditions: time 25 day
[22] = AUC in rat at 5 mg/kg, po; format: ADME, organism-based; set-up: dose 5 mg/kg; conditions: in vivo
[23] = In-vivo inhibition of 11beta-HSD1 activity in C57BL/6 mouse epididymal fat assessed as reduction in cortisone to-cortisol conversion at 10 mg/kg, po measured after 6 hrs by ELISA; format: functional; conditions: C57BL/6, Epididymal fat pad
Method in brief: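 Male C57BL/6 mice dosed orally once at 3, 10 or 30 mg/kg in sterile water containing 0.5% methylcellulose and 1% Tween80, then sacrificed at 2 or 6 h. Liver and epididymal fat pads incubated ex vivo in culture medium containing cortisone. Cortisol formed was measured by ELISA and reported as % inhibition versus vehicle.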

Sequence of Cytochrome P450 2C19 (P33261 whole entry): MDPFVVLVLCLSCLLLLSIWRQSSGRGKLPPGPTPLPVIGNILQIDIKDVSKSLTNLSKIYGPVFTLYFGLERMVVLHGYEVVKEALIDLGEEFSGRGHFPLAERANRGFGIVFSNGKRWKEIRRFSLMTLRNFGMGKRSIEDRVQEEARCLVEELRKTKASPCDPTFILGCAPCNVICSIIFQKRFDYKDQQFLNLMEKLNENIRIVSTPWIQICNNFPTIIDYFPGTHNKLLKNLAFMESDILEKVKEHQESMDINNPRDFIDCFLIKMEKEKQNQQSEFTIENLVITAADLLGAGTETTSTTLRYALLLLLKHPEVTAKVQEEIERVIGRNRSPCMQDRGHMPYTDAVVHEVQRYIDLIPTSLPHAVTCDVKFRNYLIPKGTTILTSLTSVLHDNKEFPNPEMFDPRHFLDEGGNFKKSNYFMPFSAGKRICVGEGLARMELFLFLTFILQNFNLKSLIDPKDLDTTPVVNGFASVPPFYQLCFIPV
Sequence of Cytochrome P450 3A4 (P08684 whole entry): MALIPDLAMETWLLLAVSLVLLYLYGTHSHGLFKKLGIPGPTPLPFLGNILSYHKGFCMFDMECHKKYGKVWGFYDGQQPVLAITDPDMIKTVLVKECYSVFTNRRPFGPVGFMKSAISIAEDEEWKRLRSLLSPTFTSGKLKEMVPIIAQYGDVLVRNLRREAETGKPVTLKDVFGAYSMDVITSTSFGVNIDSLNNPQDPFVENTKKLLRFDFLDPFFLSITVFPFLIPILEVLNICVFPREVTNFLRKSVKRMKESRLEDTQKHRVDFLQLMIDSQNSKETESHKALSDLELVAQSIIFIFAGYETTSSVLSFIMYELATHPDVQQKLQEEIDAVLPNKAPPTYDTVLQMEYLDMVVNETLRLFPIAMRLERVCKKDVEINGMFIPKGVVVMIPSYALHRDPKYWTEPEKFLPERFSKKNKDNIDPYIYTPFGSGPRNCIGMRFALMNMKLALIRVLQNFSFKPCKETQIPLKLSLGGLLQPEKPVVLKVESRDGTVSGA
Sequence of Cytochrome P450 2C9 (P11712 whole entry): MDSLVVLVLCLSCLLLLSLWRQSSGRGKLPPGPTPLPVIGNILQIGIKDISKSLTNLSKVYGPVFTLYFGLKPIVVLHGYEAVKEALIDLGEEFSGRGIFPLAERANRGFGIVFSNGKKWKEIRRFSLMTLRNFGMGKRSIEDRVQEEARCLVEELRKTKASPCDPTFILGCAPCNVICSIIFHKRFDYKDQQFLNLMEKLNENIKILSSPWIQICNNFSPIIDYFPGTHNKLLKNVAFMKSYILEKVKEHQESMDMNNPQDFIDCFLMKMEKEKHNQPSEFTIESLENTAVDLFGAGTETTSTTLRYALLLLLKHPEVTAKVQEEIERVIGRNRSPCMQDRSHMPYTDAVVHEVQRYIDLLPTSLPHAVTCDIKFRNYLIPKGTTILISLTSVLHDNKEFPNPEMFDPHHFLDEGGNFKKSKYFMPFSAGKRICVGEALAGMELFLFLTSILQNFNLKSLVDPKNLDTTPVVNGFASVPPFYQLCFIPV

For `C[C@@H]1CN(c2ccc(S(C)(=O)=O)cc2F)CCN1c1nccc(C(=O)NC2C3CC4CC2CC(O)(C4)C3)n1` (stereo partly drawn), the IC50 [1] was over 10 µM, the Activity [2] was “Non-Toxic” and the IC50 [3] was 5.4 µM. The Tmax [4] was 1 h, the Cmax [5] was 2.21 µg/mL and the IC50 [6] was over 10 µM. The Activity [7] was “Non-Toxic”, the Activity [8] was 230.6 mg/dL and the bioavailability [9] was 96%. It also gave a bioavailability [10] of 60%, a clearance [11] of 0.42 L/h/kg and a fraction unbound [12] of 0.01. It also gave a Vd [13] of 2.4 L/kg, an IC50 [14] of over 10 µM and a Vd [15] of 1.1 L/kg. The clearance [16] was 0.36 L/h/kg, the IC50 [17] was 5.6 µM and the EC50 [18] was over 5 µM. The Activity [19] was 1.67%, the remaining at 0.5 h [20] was 98% and the Activity [21] was 83.4 mg/dL. The AUC [22] was 3.39 µg·h/mL and the inhibition in vivo at 10 mg/kg [23] was 93%.
